This note sets out measurements from ChEMBL document CHEMBL5357039, “Physicochemical characterization of B-hydroxyphenyl phosphine borane derivatives and their evaluation as nuclear estrogen receptor ligands” (RSC Med Chem, 2024).

Data set [1] can be described thus: 1-Octanol/water partition coefficient, logP of the compound by HPLC analysis. The data set is classed as physicochemical.
Another data set deals with T1, Estrogen receptor (Homo sapiens, UniProt P03372).
T1 sequence (P03372 whole entry): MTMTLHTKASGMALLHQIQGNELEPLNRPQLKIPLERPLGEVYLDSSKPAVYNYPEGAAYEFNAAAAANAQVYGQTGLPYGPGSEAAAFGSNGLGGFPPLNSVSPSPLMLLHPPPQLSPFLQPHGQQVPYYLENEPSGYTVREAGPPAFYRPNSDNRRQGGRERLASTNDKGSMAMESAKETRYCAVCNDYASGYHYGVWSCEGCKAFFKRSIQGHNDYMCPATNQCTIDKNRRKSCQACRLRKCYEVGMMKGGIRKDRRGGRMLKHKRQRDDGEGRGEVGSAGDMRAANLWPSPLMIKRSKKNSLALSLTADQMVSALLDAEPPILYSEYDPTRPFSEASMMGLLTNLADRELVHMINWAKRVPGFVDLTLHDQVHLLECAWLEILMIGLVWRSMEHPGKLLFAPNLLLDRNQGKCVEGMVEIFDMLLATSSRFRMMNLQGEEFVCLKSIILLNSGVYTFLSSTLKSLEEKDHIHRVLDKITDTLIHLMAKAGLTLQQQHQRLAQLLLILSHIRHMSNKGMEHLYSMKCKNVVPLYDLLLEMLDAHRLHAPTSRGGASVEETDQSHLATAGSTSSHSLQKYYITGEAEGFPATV
As to the kind of experiment: (§1) Agonist activity at human ERalpha expressed in HEK293 cells assessed as increase in […] activity incubated for 24 hrs by luciferase based microplate reader assay. The data set is classed as cell-based.

The next data set deals with Lipid bilayer. As to the kind of experiment: Immobilized artificial membrane partition coefficient, logK-IAMex of the compound by HPLC analysis. The data set is classed as physicochemical. Summed up: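 Run on an IAM.PC.DD2 column. Mobile phase was 0.01 M PBS, or acetonitrile (40% to 25% v/v in 5% steps) in 0.01 M PBS, at pH 7.4. Dead time was taken with methanol. The 100% aqueous value was obtained by linear extrapolation from the acetonitrile runs. Mean of triplicates.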

A short description of data set [2]: Aqueous stability of the compound in PBS assessed as compound remaining at pH 7.4 incubated for 3 hrs by HPLC analysis. The data set is classed as physicochemical. Particulars: read-out: Stability. The method, boiled down: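 Test compound at 0.1 mM in acetonitrile/PBS (5:95 v/v), held 3 h at 37 °C. Analysed by reversed-phase C18 HPLC with the column at 37.0 °C and UV detection at the peak wavelength between 220 and 240 nm. Residual % = peak area at 3 h / peak area at t0 × 100. Mean of triplicate runs.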

The nature of data set [3]: Dissociation constant, pKa of the compound by pH-metric method. The data set is classed as physicochemical. The conditions noted are these: in the assay text read “pH-dependent UV absorbance method” for “pH-metric method”. The method, boiled down: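 Determined from the change in absorbance at λmax in pH-dependent UV spectra, recorded in 20:80 (w/w) methanol–phosphate buffer over pH 6.0–12.0. Meter pH corrected as pH* = pH(recorded) − 0.01. Triplicate measurements.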

The target of data set [4] is T2, Estrogen receptor (Homo sapiens) (UniProt P03372).
T2 sequence (whole entry): T1 sequence (P03372 whole entry)
Described as §1. The data set is classed as cell-based.

Calls of active or inactive are those of the source. The calls are words filed in the database; no cut-off is given here.

Regarding `CC[P+](Bc1cccc(O)c1)(CC)CC`, the log partition coefficient (logP) in data set [1] stood at 3.47. Moreover, the EC50 on Estrogen receptor was over 10 µM. This compound registered a logK-IAMex in the data set on Lipid bilayer of 1.59. Also, the remaining at 3 h in data set [2] amounted to 99.7%. The compound further returned a pKa in data set [3] of 11.3.
`CC(C)[P+](Bc1ccc(O)cc1)(c1ccccc1)C(C)C` gave a logP in data set [1] of 4.79. At Estrogen receptor, the EC50 was over 10 µM.
Consider `C[Si](C)(C)Cc1ccc(O)cc1`, for which the logP in data set [1] came out at 4.91. On Estrogen receptor, the EC50 is 1.41 µM. The compound further displayed a logK-IAMex in the data set on Lipid bilayer of 2.38. The remaining at 3 h in data set [2] stood at 89.9%. This compound also had a pKa in data set [3] of 10.7.
Take `Oc1ccc(B[P+](C2CC2)(C2CC2)C2CC2)cc1`: the logP in data set [1] was found to be 3.8. For the same compound, the EC50 at Estrogen receptor is 2.68 µM.
`C[P+](C)(Bc1cccc(O)c1)c1ccccc1` yielded a logP in data set [1] of 3.27. In addition, the EC50 at Estrogen receptor was over 10 µM. In the data set on Lipid bilayer, this compound showed a logK-IAMex of 1.71. In addition, the remaining at 3 h in data set [2] is 99%. The pKa in data set [3] was 11.3.
In turn, `C[P+](C)(C)Bc1cccc(O)c1` registered a logP in data set [1] of 2.55. Besides, the outcome in data set [4] was inactive. The compound further returned a logK-IAMex in the data set on Lipid bilayer of 0.81. The remaining at 3 h in data set [2] turned out to be 100%. In data set [3], this compound returned a pKa of 11.3.
Compound `C[Si](C)(Cc1ccc(O)cc1)c1ccccc1` gave a logP in data set [1] of 5.74. The same compound registered a logK-IAMex in the data set with Lipid bilayer of 3.05. For the same compound, the remaining at 3 h in data set [2] came out at 96.2%. In data set [3], this compound displayed a pKa of 10.9.
Turning to `CC(C)(Cc1ccc(O)cc1)c1ccccc1`, the lipophilicity (logP) in data set [1] was 5.26. This compound registered a logK-IAMex with Lipid bilayer of 2.73. In data set [2], the remaining at 3 h worked out at 99%. In data set [3], this compound returned a pKa of 10.7.
In data set [1], `CC(C)[P+](Bc1ccc(O)cc1)(C(C)C)C(C)C` registered a logP of 4.56.
Turning to `Oc1ccc(B[P+](C2CCCC2)(C2CCCC2)C2CCCC2)cc1`, the logP in data set [1] is 6.23. For the same compound, the result in data set [4] was inactive.
For `C[P+](C)(Bc1ccc(O)cc1)c1ccccc1`, the lipophilicity (logP) in data set [1] was 3.18. Also, in data set [4], the result was inactive. The logK-IAMex with Lipid bilayer stood at 1.91. For the same compound, the remaining at 3 h in data set [2] came to 94.5%. Moreover, the pKa in data set [3] was 11.2.
Turning to `CCCC[P+](Bc1ccc(O)cc1)(CCCC)CCCC`, the logP in data set [1] turned out to be 6.32. For the same compound, the outcome in data set [4] was inactive.
`CC(C)[P+](Bc1cccc(O)c1)(c1ccccc1)C(C)C` came in with a logP in data set [1] of 4.93. For the same compound, the EC50 on Estrogen receptor worked out at 3.45 µM.
With `CC[P+](Bc1ccc(O)cc1)(CC)c1ccccc1`, the lipophilicity (logP) in data set [1] came to 4.11. The result in data set [4] was inactive. The same compound registered a logK-IAMex in the data set with Lipid bilayer of 2.46. The remaining at 3 h in data set [2] was 97.6%. Also, the pKa in data set [3] is 11.1.
For the compound `Oc1ccc(B[P+](C2CCCCC2)(C2CCCCC2)C2CCCCC2)cc1`, the logP in data set [1] worked out at 7.22. The outcome in data set [4] was inactive.
`CCCC[P+](Bc1cccc(O)c1)(CCCC)CCCC` came in with a log partition coefficient (logP) in data set [1] of 6.43. The outcome in data set [4] was inactive.
`C[P+](C)(C)Bc1ccc(O)cc1` displayed a logP in data set [1] of 2.44. In addition, the outcome in data set [4] was inactive. In the data set on Lipid bilayer, this compound registered a logK-IAMex of 0.8. In data set [2], the remaining at 3 h stood at 99.9%. In data set [3], the pKa is 11.3.
In data set [1], `CC[P+](Bc1cccc(O)c1)(CC)c1ccccc1` yielded a logP of 4.19. Besides, on Estrogen receptor, the EC50 was 4.09 µM. For the same compound, the logK-IAMex with Lipid bilayer is recorded as 2.28. Further, the remaining at 3 h in data set [2] is 100%. In data set [3], this compound showed a pKa of 11.3.
Regarding `CC[P+](Bc1ccc(O)cc1)(CC)CC`, the logP in data set [1] came to 3.28. For the same compound, the logK-IAMex with Lipid bilayer was 1.81. Besides, the remaining at 3 h in data set [2] was found to be 99.3%. Further, in data set [3], the pKa is 11.
Turning to `CC(C)(C)Cc1ccc(O)cc1`, the logP in data set [1] turned out to be 4.36. Also, the logK-IAMex with Lipid bilayer is reported as 2.22. Besides, the remaining at 3 h in data set [2] amounted to 92.5%. This compound had a pKa in data set [3] of 10.8.

One may read the logP as the decadic logarithm of the partition coefficient of the neutral form, usually between octanol and water. A low value points to a more hydrophilic compound. By EC50 is commonly meant the concentration giving half of the maximal effect. The term pKa denotes the negative logarithm of the acid dissociation constant. Higher therefore signals a weaker acid or stronger base.
